Test results reported in ChEMBL document CHEMBL3352004, “(7-Benzyloxy-2,3-dihydro-1H-pyrrolo[1,2-a]indol-1-yl)acetic Acids as S1P1 Functional Antagonists” (ACS Med Chem Lett, 2014).
In brackets after ≈: the same amount, converted by molar mass.

Key:
[1] = biological target: T1, Sphingosine 1-phosphate receptor 1 (Homo sapiens, UniProt P21453); test: Agonist activity at human S1P1 receptor assessed as cAMP accumulation by HTRF assay relative to S1P; assay type: functional
[2] = biological target: Sphingosine 1-phosphate receptor 2 (Homo sapiens, UniProt O95136); test: Agonist activity at human S1P2 receptor by beta-arrestin recruitment assay
[3] = biological target: T1, Sphingosine 1-phosphate receptor 1; test: Agonist activity at human S1P1 receptor assessed as cAMP accumulation by HTRF assay; assay type: functional
How it was run: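 S1P1 engagement measured as cyclase activity in a homogeneous time-resolved fluorescence (HTRF) assay.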

[4] = biological target: T1, Sphingosine 1-phosphate receptor 1; test: Agonist activity at human S1P1 receptor by beta-arrestin recruitment assay
[5] = biological target: T2, Sphingosine 1-phosphate receptor 4 (Homo sapiens, UniProt O95977); test: Agonist activity at human S1P4 receptor by beta-arrestin recruitment assay
T2 sequence (O95977 whole entry): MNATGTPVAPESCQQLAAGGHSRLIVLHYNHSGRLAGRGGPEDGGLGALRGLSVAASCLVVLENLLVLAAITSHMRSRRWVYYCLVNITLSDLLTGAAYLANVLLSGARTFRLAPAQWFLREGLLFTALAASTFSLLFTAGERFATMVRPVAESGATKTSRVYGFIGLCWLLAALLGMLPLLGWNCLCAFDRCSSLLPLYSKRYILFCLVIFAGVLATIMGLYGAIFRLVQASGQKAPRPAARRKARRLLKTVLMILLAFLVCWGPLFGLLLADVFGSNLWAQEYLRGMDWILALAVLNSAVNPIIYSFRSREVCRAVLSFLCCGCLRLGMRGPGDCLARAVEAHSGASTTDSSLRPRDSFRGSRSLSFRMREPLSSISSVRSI

[6] = biological target: Sphingosine 1-phosphate receptor 3 (Homo sapiens, UniProt Q99500); test: Agonist activity at human S1P3 receptor by beta-arrestin recruitment assay
[7] = biological target: T3, Sphingosine 1-phosphate receptor 5 (Homo sapiens, UniProt Q9H228); test: Agonist activity at human S1P5 receptor by beta-arrestin recruitment assay
[8] = biological target: T1, Sphingosine 1-phosphate receptor 1; test: Agonist activity at human S1P1 receptor by beta-arrestin recruitment assay relative to S1P
[9] = Ratio of drug level in brain to plasma in Sprague-Dawley rat; assay type: ADME; settings: read-out: BPR
How it was run: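 Abbreviated rat CNS distribution: a single 1.0 mg/kg oral dose, with brain and plasma drug levels measured over 6 h. Brain-to-plasma ratio derived from these levels.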

[10] = Tmax in Sprague-Dawley rat at 1 mg/kg, po; assay type: ADME, organism-based; parameters: dose 1 mg/kg, route oral; settings: in vivo
[11] = Volume of distribution at steady state in Sprague-Dawley rat at 1 mg/kg, iv; assay type: ADME, organism-based; parameters: dose 1 mg/kg, route intravenous; settings: in vivo, read-out: Vdss
[12] = Systemic clearance in Sprague-Dawley rat at 1 mg/kg, iv; assay type: ADME, organism-based; parameters: dose 1 mg/kg, route intravenous; settings: in vivo
[13] = Elimination half life in Sprague-Dawley rat at 1 mg/kg, po; assay type: ADME, organism-based; parameters: dose 1 mg/kg, route oral; settings: in vivo, read-out: beta t1/2 (converted)
[14] = species on record: Rattus norvegicus; test: Reduction in lymphocyte count in Sprague-Dawley rat; assay type: functional, organism-based
How it was run: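 A PK/PD model relating plasma drug concentration to circulating lymphocyte counts was used to derive the plasma concentration that reduces lymphocytes by 50% (LL IC50, ng/mL).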

[15] = AUC (0 to infinity) in Sprague-Dawley rat at 1 mg/kg, iv or at 1 mg/kg, po; assay type: ADME, organism-based; settings: plasma
[16] = Oral bioavailability in Sprague-Dawley rat at 1 mg/kg; assay type: ADME, organism-based; settings: in vivo
[17] = Cmax in Sprague-Dawley rat at 1 mg/kg, po; assay type: ADME, organism-based; parameters: dose 1 mg/kg, route oral; settings: in vivo
[18] = biological target: T4, Sphingosine 1-phosphate receptor 4 (Homo sapiens) (UniProt O95977); test: Agonist activity at human S1P4 receptor by beta-arrestin recruitment assay relative to S1P
T4 sequence (whole entry): T2 sequence (O95977 whole entry)

[19] = biological target: T3, Sphingosine 1-phosphate receptor 5; test: Agonist activity at human S1P5 receptor by beta-arrestin recruitment assay relative to S1P
[20] = Half life in human; assay type: ADME, organism-based; settings: in vivo

Sphingosine 1-phosphate receptor 2, sequence (O95136 whole entry): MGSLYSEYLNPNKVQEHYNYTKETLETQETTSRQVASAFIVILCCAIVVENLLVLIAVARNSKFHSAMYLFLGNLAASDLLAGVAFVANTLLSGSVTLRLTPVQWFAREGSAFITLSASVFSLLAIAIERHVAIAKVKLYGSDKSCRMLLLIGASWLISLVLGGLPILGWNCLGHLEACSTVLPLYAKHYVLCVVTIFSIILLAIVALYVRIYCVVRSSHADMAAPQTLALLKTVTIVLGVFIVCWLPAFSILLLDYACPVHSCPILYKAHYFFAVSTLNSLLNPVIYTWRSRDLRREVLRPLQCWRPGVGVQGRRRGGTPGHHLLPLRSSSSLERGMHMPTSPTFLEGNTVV
T3 sequence (Q9H228 whole entry): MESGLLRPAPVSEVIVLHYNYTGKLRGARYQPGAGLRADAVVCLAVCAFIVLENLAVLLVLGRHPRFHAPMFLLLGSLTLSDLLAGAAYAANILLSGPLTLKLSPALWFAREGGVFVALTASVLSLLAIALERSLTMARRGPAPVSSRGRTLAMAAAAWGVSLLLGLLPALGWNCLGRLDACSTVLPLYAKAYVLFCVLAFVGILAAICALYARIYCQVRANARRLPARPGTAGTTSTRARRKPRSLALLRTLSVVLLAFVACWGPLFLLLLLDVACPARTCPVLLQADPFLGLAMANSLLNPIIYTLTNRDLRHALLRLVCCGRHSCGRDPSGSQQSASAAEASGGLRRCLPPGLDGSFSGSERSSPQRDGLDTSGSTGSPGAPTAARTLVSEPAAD
T1 sequence (P21453 whole entry): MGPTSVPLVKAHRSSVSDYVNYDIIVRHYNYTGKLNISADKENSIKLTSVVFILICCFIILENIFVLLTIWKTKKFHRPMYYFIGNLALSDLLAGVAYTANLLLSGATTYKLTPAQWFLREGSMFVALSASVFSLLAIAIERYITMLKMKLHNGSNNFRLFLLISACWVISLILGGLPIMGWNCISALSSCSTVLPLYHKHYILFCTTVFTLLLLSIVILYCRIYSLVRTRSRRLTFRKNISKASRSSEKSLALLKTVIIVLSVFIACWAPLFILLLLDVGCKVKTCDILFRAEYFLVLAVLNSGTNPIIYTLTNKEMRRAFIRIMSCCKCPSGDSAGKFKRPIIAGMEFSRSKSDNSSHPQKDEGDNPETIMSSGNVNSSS
Sphingosine 1-phosphate receptor 3, sequence (Q99500 whole entry): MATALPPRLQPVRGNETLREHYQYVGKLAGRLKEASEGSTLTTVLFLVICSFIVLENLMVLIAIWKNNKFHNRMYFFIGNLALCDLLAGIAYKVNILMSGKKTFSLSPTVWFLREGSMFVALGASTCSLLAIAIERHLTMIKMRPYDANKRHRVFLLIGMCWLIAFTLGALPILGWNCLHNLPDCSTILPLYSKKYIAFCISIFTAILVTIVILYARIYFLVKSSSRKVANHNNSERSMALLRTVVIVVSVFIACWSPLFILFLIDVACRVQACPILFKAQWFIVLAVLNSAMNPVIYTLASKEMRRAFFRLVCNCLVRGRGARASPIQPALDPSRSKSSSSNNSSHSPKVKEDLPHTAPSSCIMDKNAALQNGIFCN

| Emax [1] | EC50 [2] | EC50 [3] | EC50 [4] | EC50 [5] | EC50 [6] | EC50 [7] | Emax [8] | Structure (SMILES) | other results |
| --- | --- | --- | --- | --- | --- | --- | --- | --- | --- |
| 108% |  |  |  |  |  |  |  | O=C(O)CC1CCn2c1cc1cc(OCc3ccc(C4CCCC4)c(C(F)(F)F)c3)ccc12 (racemic) |  |
|  | > 10000 nM | 0.067 nM | 8.6 nM | > 10000 nM | > 10000 nM | > 10000 nM |  | CC(C)Oc1ccc(COc2ccc3c(c2)cc2n3CCC2CC(=O)O)cc1C(F)(F)F (single isomer, unassigned; enantiomer 1) [listing 1 of 2 here] |  |
| 107% |  |  |  |  |  |  | 108% | CC(C)Oc1ccc(COc2ccc3c(c2)cc2n3CCC2CC(=O)O)cc1C(F)(F)F (single isomer, unassigned; enantiomer 1) [listing 2 of 2 here] |  |
|  | > 10000 nM | 0.041 nM | 2.5 nM | 570 nM | > 10000 nM | 107 nM |  | O=C(O)CC1CCn2c1cc1cc(OCc3ccc(C4CCCC4)c(C(F)(F)F)c3)ccc12 (stereo in doubt; 12a) [listing 1 of 2 here] | Kp [9]: 0.53; Tmax [10]: 2.67 h; Vd [11]: 0.986 L/kg; clearance [12]: 1.2 mL/min/kg; half-life [13]: 9.16 h; IC50 [14]: 0.0241 µg/mL (≈ 0.0527 µM); AUC(0-inf) [15]: 5430 ng·h/mL; bioavailability [16]: 39%; Cmax [17]: 526 ng/mL |
| 100% |  |  |  |  |  |  | 100% | O=C(O)CC1CCn2c1cc1cc(OCc3ccc(C4CCCC4)c(C(F)(F)F)c3)ccc12 (stereo in doubt; 12b) [listing 2 of 2 here] | Emax [18]: 49%; Emax [19]: 59% |
|  | > 10000 nM | 0.13 nM | 11 nM | > 10000 nM | > 10000 nM | 410 nM |  | CC(C)Oc1ccc(COc2ccc3c(c2)cc2n3CCC2CC(=O)O)cc1C#N (stereo in doubt; 19a) [listing 1 of 2 here] | Kp [9]: 0.016; Tmax [10]: 2 h; Vd [11]: 0.732 L/kg; clearance [12]: 2.18 mL/min/kg; half-life [13]: 3.99 h; IC50 [14]: 0.21 µg/mL (≈ 0.519 µM); AUC(0-inf) [15]: 3990 ng·h/mL; bioavailability [16]: 49.8%; Cmax [17]: 569 ng/mL |
| 98% |  |  |  |  |  |  | 128% | CC(C)Oc1ccc(COc2ccc3c(c2)cc2n3CCC2CC(=O)O)cc1C#N (stereo in doubt; 19a) [listing 2 of 2 here] | Emax [19]: 54% |
| 104% |  |  |  |  |  |  | 122% | CC(C)Oc1ccc(COc2ccc3c(c2)cc2n3CCC2CC(=O)O)cc1C#N (stereo in doubt; 19b) [listing 2 of 2 here] | Emax [19]: 133% |

Second part, the compound before the results:

| Structure (SMILES) | Emax [1] | EC50 [2] | EC50 [3] | EC50 [4] | EC50 [5] | EC50 [6] | EC50 [7] | Emax [8] | other results |
| --- | --- | --- | --- | --- | --- | --- | --- | --- | --- |
| CC(C)Oc1ccc(COc2ccc3c(c2)cc2n3CCC2CC(=O)O)cc1C(F)(F)F (single isomer, unassigned; enantiomer 2) [listing 1 of 2 here] |  | > 10000 nM | 0.64 nM | 40 nM | > 10000 nM | > 10000 nM | > 10000 nM |  |  |
| CC(C)Oc1ccc(COc2ccc3c(c2)cc2n3CCC2CC(=O)O)cc1C(F)(F)F (single isomer, unassigned; enantiomer 2) [listing 2 of 2 here] | 116% |  |  |  |  |  |  | 104% |  |
| O=C(O)CC1CCn2c1cc1cc(OCc3ccc(C4CCCC4)c(C(F)(F)F)c3)ccc12 (stereo in doubt; 12a) [listing 2 of 2 here] | 97% |  |  |  |  |  |  | 105% | Emax [18]: 47%; Emax [19]: 83% |
| O=C(O)CC1CCn2c1cc1cc(OCc3ccc(C4CCCC4)c(C(F)(F)F)c3)ccc12 (stereo in doubt; 12b) [listing 1 of 2 here] |  | > 10000 nM | 0.32 nM | 20 nM | 420 nM | > 10000 nM | 81 nM |  |  |
| CC(C)Oc1ccc(COc2ccc3c(c2)cc2n3CCC2CC(=O)O)cc1C#N (stereo in doubt; 19b) [listing 1 of 2 here] |  | > 10000 nM | 1.5 nM | 160 nM | > 10000 nM | > 10000 nM | 9800 nM |  |  |
| CCCCCCCCc1ccc(CCC(N)(CO)CO)cc1 [FINGOLIMOD] |  |  |  |  |  |  |  |  | half-life [20]: 89 h |
